Series [1] addresses T1, Bcl-2-like protein 1 (Homo sapiens, UniProt Q07817). Nature of the series: Inhibition of Bcl-XL-mediated cell death reduction expressed in serum starved mouse 3T3 cells assessed as residual cell viability at 5 uM incubated for 96 hrs by propidium iodide staining based FACS method. Conditions: NIH3T3. The essentials:
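3T3 cells infected with pMig-hBcl-xL vector to overexpress human Bcl-xL, maintained in DMEM/10% FBS. Compound 5 µM given under serum starvation; % residual viability scored at 96 h by propidium iodide staining and FACS.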
On the technique in general: A flow cytometer gives signals particle by particle.

Series [2] has as its system IM-9. Put plainly: Induction of apoptosis in human IM9 cells at 10 uM incubated for 24 hrs by Annexin V and propidium iodide staining based FACS method. It counts as functional, cell-based. The essentials:
(§1)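 Tumour lines grown in RPMI with 10% FBS, 2 mM glutamine, 10 mM Hepes and gentamicin; PBMC from healthy donors, purified on Ficoll gradient, same medium. Cells exposed 24 h, then Annexin V/propidium iodide labelling and flow cytometry. Specific viability = (% viable treated × 100)/% viable untreated.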

Series [3] relates to BP3. Put plainly: Induction of apoptosis in human BP3 cells at 10 uM incubated for 24 hrs by Annexin V and propidium iodide staining based FACS method. The format is functional, cell-based. The essentials:
as §1

Series [4] concerns the target Induced myeloid leukemia cell differentiation protein Mcl-1 (Homo sapiens, UniProt Q07820). Nature of the series: Inhibition of GST-tagged recombinant Mcl1 interaction with biotinylated Bim peptide by ELISA based competitive binding assay. The essentials:
(§2)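 Plates coated with anti-GST antibody (1 µg/mL, overnight, 4 °C), blocked in PBS/1% BSA. GST-tagged Bcl-xL, Bcl-2, Bfl-1 or Mcl-1 (10 ng/mL) bound 2 h, RT. Compound added for 1 h, then biotinylated Bim peptide (1 nM) for 1 h. HRP-streptavidin detection, acid stop, OD 450 nm; EC50 derived.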

The target of another series is T2, Bcl-2-related protein A1 (Homo sapiens, UniProt Q16548).
T2 sequence (Q16548 whole entry): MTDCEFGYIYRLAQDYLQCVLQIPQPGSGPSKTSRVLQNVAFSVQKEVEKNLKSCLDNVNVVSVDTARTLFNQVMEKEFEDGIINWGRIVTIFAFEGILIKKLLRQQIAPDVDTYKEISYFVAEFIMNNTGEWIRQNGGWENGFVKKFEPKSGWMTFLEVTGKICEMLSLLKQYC
Put plainly: Inhibition of GST-tagged recombinant Bfl1 interaction with biotinylated Bim peptide by ELISA based competitive binding assay. In a few lines: as §2
On the technique in general: In an ELISA, binding on a coated surface is turned into a signal by an enzyme label.

The target in series [5] is Apoptosis regulator Bcl-2 (Homo sapiens, UniProt P10415). Nature of the series: Inhibition of GST-tagged recombinant Bcl2 interaction with biotinylated Bim peptide by ELISA based competitive binding assay. The essentials:
as §2

Series [6] concerns RS4-11. Put plainly: Induction of apoptosis in human RS4:11 cells at 10 uM incubated for 24 hrs by Annexin V and propidium iodide staining based FACS method. The format is functional, cell-based. The essentials:
as §1

Series [7] concerns the target T1, Bcl-2-like protein 1. Nature of the series: Inhibition of GST-tagged recombinant Bcl-XL interaction with biotinylated Bim peptide by ELISA based competitive binding assay. In a few lines: as §2
Series [8] deals with MEF. Nature of the series: Induction of cell death in mouse MEF cells containing Bax/Bak double knock out at 1 uM by Annexin V and propidium iodide staining based FACS method. The format is functional. The essentials: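 Wild-type and Bax/Bak double-knockout MEFs were grown in DMEM with 10% FBS, 2 mM glutamine, 10 mM Hepes and gentamicin. They were treated for 24 h and stained with propidium iodide, with or without Annexin V, then analysed by flow cytometry. Data are mean ± SEM of 3 independent experiments.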

For series [9], the system named is BP3. Nature of the series: Induction of apoptosis in human BP3 cells at 5 uM incubated for 24 hrs by Annexin V and propidium iodide staining based FACS method. The format is functional, cell-based. The essentials: (§3)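 Cells grown in RPMI with 10% FBS, 2 mM glutamine, 10 mM Hepes and gentamicin. Exposed to compound for 24 h, then labelled with Annexin V and propidium iodide and read by flow cytometry. Specific viability = (% viable treated × 100)/% viable untreated.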

Series [10] relates to RS4-11. Put plainly: Induction of apoptosis in human RS4:11 cells at 5 uM incubated for 24 hrs by Annexin V and propidium iodide staining based FACS method. It counts as functional, cell-based. In a few lines:
as §3

The subject of series [11] is IM-9. Put plainly: Induction of apoptosis in human IM9 cells at 5 uM incubated for 24 hrs by Annexin V and propidium iodide staining based FACS method. The format is functional, cell-based. In a few lines:
as §3

Series [12] concerns MEF. Nature of the series: Induction of cell death in mouse MEF cells containing Bax/Bak double knock out at 10 uM by Annexin V and propidium iodide staining based FACS method. The format is functional. The essentials: (§4)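 Wild-type and DKO MEFs kept in DMEM with 10% FBS, 2 mM glutamine, 10 mM Hepes and gentamicin. Cultured in medium alone or with compound, staurosporine 1 µM as reference. Viability read by flow cytometry; mean ± SEM of 3 independent experiments.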

Series [13] deals with MEF. Put plainly: Induction of cell death in mouse MEF cells containing Bax/Bak double knock out at 1.25 to 10 uM by Annexin V and propidium iodide staining based FACS method. The format is functional. The essentials:
as §4

A further series has as its system PBMC. Nature of the series: Induction of apoptosis in human PBMCs at 5 or 10 uM incubated for 24 hrs by Annexin V and propidium iodide staining based FACS method. It counts as cell-based. In a few lines:
as §1

The source made the active and inactive calls. The calls are words filed in the database; no cut-off is given here.

Induced myeloid leukemia cell differentiation protein Mcl-1, sequence (Q07820 whole entry): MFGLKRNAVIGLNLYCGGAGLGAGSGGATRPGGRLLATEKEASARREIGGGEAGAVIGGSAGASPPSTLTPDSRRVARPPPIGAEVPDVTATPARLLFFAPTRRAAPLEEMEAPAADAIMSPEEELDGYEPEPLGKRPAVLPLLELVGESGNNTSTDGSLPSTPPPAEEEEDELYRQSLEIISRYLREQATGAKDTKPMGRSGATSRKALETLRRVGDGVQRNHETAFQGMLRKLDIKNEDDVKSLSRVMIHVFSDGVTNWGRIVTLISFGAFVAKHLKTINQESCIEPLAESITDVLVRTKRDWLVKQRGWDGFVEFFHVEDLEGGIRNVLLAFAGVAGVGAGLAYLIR
Apoptosis regulator Bcl-2, sequence (P10415 whole entry): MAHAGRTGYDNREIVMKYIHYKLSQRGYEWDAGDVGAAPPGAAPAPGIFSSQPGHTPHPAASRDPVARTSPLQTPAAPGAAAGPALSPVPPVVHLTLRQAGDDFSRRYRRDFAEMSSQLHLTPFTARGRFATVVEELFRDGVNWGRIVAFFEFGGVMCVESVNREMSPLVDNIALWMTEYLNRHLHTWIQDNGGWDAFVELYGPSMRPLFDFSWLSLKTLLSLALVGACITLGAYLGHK
T1 sequence (Q07817 whole entry): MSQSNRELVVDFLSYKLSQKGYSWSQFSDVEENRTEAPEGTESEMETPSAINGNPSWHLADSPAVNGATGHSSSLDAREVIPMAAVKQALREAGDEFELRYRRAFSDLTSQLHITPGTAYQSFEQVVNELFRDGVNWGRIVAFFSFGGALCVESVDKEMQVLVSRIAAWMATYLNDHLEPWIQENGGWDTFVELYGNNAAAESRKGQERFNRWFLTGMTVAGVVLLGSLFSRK

Regarding `CC(C)c1cc(-c2cc3ccccc3nc2N2CCOCC2)cc2nc(N3CCOCC3)ccc12`, the Activity on Bcl-2-like protein 1 [1] came out at 67.9%.
For the molecule `CCOc1nc2ccccc2cc1-c1cc(C(C)C)c2cc(-c3cc(C(C)C)c4ccc(N5CCOCC5)nc4c3)c(OCC)nc2c1`, the Activity at Bcl-2-like protein 1 [1] was determined as 93.6%.
Take `CC(C)c1cc(-c2cc3ccccc3nc2N2CCCC2)cc2nc(N3CCCC3)ccc12`: the result in the series with IM-9 [2], with BP3 [3] and in the series with RS4-11 [6] was inactive. For the same molecule, the EC50 in [4] is 2.3 µM; at Bcl-2-related protein A1, 21.5 µM; in series [5] it was 1.4 µM; at Bcl-2-like protein 1 [7] it was over 100 µM. Besides, on Bcl-2-like protein 1 [1], the Activity worked out at 4.37%.
Regarding `CCOc1nc2cc(-c3cc4ccccc4nc3N3CCOCC3)cc(C(C)C)c2cc1-c1cc(C(C)C)c2ccc(N3CCCC3)nc2c1`, the Activity on Bcl-2-like protein 1 [1] worked out at 92.2%.
Turning to `CCCOc1ccc2c(C(C)C)cc(-c3cc4ccccc4nc3N3CCOCC3)cc2n1`, in the series with BP3 [3], the outcome was inactive. Also, the concentration for a half-maximal effect (EC50) is 7.9 µM in series [4], 8.2 µM on Bcl-2-related protein A1, 9.2 µM in series [5] and over 100 µM at Bcl-2-like protein 1 [7]. Further, the Activity on Bcl-2-like protein 1 [1] was determined as 32.7%.
Take `CC(C)=CCC[C@]1(C)C=Cc2c(O)c3c(c(CC=C(C)C)c2O1)O[C@]12C(=C[C@@H]4C[C@H]1C(C)(C)O[C@@]2(C/C=C(/C)C(=O)O)C4=O)C3=O`: the outcome with MEF [8] was Active. In addition, the outcome in the series with BP3 [9], in the series on RS4-11 [10] and in the series on IM-9 [11] was inactive.
For `CCCOc1ccc2c(C(C)C)cc(-c3cc4c(C(C)C)cc(-c5cc6ccccc6nc5N5CCCC5)cc4nc3OCC)cc2n1`, the Activity at Bcl-2-like protein 1 [1] came to 96.4%.
The same measure, in the same setting: in the case of `CCCOc1ccc2c(C(C)C)cc(-c3cc4ccccc4nc3N3CCCC3)cc2n1` it was 84.4%.
Still for that read-out and setting: in the case of `CCOc1nc2cc(-c3cc4ccccc4nc3N3CCCC3)cc(C(C)C)c2cc1-c1cc(C(C)C)c2ccc(N3CCCC3)nc2c1` it was 95.1%.
In the case of `COC1=CC(c2cc3ccccc3[nH]2)=N/C1=C\c1[nH]c(C)cc1C` [OBATOCLAX], the outcome in the series with IM-9 [2], in the series with BP3 [3] and in the series on RS4-11 [6] was Active. Moreover, the EC50 in series [4] is 0.5 µM; at Bcl-2-related protein A1 it was 0.6 µM; in series [5], 0.3 µM; on Bcl-2-like protein 1 [7], 0.9 µM. For the same molecule, the outcome in the series on MEF [12] was inactive.
Regarding `CCCOc1nc2ccccc2cc1-c1cc(C(C)C)c2cc(-c3cc(C(C)C)c4ccc(N5CCCC5)nc4c3)c(OCCC)nc2c1`, the Activity on Bcl-2-like protein 1 [1] was 94.6%.
Same read-out and setting: in the case of `CCOc1ccc2c(C(C)C)cc(-c3cc4c(C(C)C)cc(-c5cc6ccccc6nc5N5CCCC5)cc4nc3OCC)cc2n1` it was 95.3%; in that of `CCCOc1nc2cc(-c3cc4ccccc4nc3N3CCOCC3)cc(C(C)C)c2cc1-c1cc(C(C)C)c2ccc(N3CCCC3)nc2c1`, 93.4%.
Same read-out and setting: in the case of `CCCOc1nc2ccccc2cc1-c1cc(C(C)C)c2cc(-c3cc(C(C)C)c4ccc(N5CCOCC5)nc4c3)c(OCCC)nc2c1` it was 92.9%; in that of `CCOc1nc2ccccc2cc1-c1cc(C(C)C)c2cc(-c3cc(C(C)C)c4ccc(N5CCCC5)nc4c3)c(OCC)nc2c1`, 92.3%.
Turning to `CN(C)CC[C@H](CSc1ccccc1)Nc1ccc(S(=O)(=O)NC(=O)c2ccc(N3CCN(Cc4ccccc4-c4ccc(Cl)cc4)CC3)cc2)cc1[N+](=O)[O-]`, the result in the series on IM-9 [2], in the series with BP3 [3] and in the series on RS4-11 [6] was Active. In addition, in the series on MEF [12], the outcome was inactive.
`CCCOc1ccc2c(C(C)C)cc(-c3cc4c(C(C)C)cc(-c5cc6ccccc6nc5N5CCCC5)cc4nc3OCCC)cc2n1`: at Bcl-2-like protein 1 [1], the Activity was 92.8%.
Same read-out and setting: the same measure for `CCOc1nc2cc(-c3cc4ccccc4nc3N3CCCC3)cc(C(C)C)c2cc1-c1cc(C(C)C)c2ccc(N3CCOCC3)nc2c1`: 91%.
Same read-out and setting: in the case of `CCCOc1nc2cc(-c3cc4ccccc4nc3N3CCOCC3)cc(C(C)C)c2cc1-c1cc(C(C)C)c2ccc(OCC)nc2c1` it was 95.2%.
Take `CCOc1ccc2c(C(C)C)cc(-c3cc4ccccc4nc3N3CCCC3)cc2n1`: the result with IM-9 [2] and in the series with RS4-11 [6] was Active. For the same molecule, the outcome in the series on BP3 [3] and with MEF [13] was inactive. Further, the 50% effective concentration (EC50) was 2.1 µM in series [4], 25.5 µM on Bcl-2-related protein A1, 3.5 µM in series [5] and 6.2 µM at Bcl-2-like protein 1 [7]. The Activity is 0.42% on Bcl-2-like protein 1 [1] and “Non-toxic” in the series with PBMC.
With `CCCOc1nc2cc(-c3cc4ccccc4nc3N3CCCC3)cc(C(C)C)c2cc1-c1cc(C(C)C)c2ccc(OCC)nc2c1`, the Activity on Bcl-2-like protein 1 [1] was found to be 94.5%.
Same read-out and setting: the same measure for `CCCOc1nc2ccccc2cc1-c1cc(C(C)C)c2ccc(N3CCCC3)nc2c1`: 86.8%.
Take `CCCOc1nc2cc(-c3cc4ccccc4nc3N3CCCC3)cc(C(C)C)c2cc1-c1cc(C(C)C)c2ccc(N3CCOCC3)nc2c1`: the Activity on Bcl-2-like protein 1 [1] is 96.5%.
Still for that read-out and setting: the same measure for `CCOc1nc2cc(-c3cc4ccccc4nc3N3CCOCC3)cc(C(C)C)c2cc1-c1cc(C(C)C)c2ccc(N3CCOCC3)nc2c1`: 96.5%.
As for `CCOc1ccc2c(C(C)C)cc(-c3cc4ccccc4nc3N3CCOCC3)cc2n1`, the result with IM-9 [2], in the series with BP3 [3] and with RS4-11 [6] was inactive. For the same molecule, the EC50 in series [4] was determined as 3.5 µM; on Bcl-2-related protein A1, 24 µM; in [5], 2.7 µM; at Bcl-2-like protein 1 [7] it was 14.6 µM. Besides, the Activity at Bcl-2-like protein 1 [1] was 37.9%.
In the case of `CCCOc1nc2ccccc2cc1-c1cc(C(C)C)c2ccc(N3CCOCC3)nc2c1`, the outcome in the series on IM-9 [2], in the series with BP3 [3] and with RS4-11 [6] was inactive. The EC50 in series [4] is 11.6 µM; at Bcl-2-related protein A1 it was 17.8 µM; in series [5] it was 6.6 µM; on Bcl-2-like protein 1 [7], over 100 µM. Further, on Bcl-2-like protein 1 [1], the Activity was 55.5%.
With `CCCOc1ccc2c(C(C)C)cc(-c3cc4c(C(C)C)cc(-c5cc6ccccc6nc5N5CCOCC5)cc4nc3OCCC)cc2n1`, at Bcl-2-like protein 1 [1], the Activity turned out to be 92.3%.
The same measure, in the same setting: in the case of `CCOc1nc2cccc(C(C)C)c2cc1-c1cc(C(C)C)c2ccc(N3CCOCC3)nc2c1` it was 70.3%; in that of `CCCOc1nc2cc(-c3cc4ccccc4nc3N3CCOCC3)cc(C(C)C)c2cc1-c1cc(C(C)C)c2ccc(N3CCOCC3)nc2c1`, 81.6%; in that of `CCOc1nc2cccc(C(C)C)c2cc1-c1cc(C(C)C)c2ccc(N3CCCC3)nc2c1`, 91.6%.
For `CN[C@@H]1C[C@H]2O[C@@](C)([C@@H]1OC)n1c3ccccc3c3c4c(c5c6ccccc6n2c5c31)C(=O)NC4`, the outcome with MEF [8] was Active.
Turning to `CCCOc1nc2cc(-c3cc4ccccc4nc3N3CCCC3)cc(C(C)C)c2cc1-c1cc(C(C)C)c2ccc(N3CCCC3)nc2c1`, the Activity at Bcl-2-like protein 1 [1] was found to be 90.5%.

For orientation: EC50 means the concentration giving half of the maximal effect.

The values are drawn from ChEMBL document CHEMBL2169820, “Synthesis and biological activities of polyquinoline derivatives: new Bcl-2 family protein modulators” (Eur J Med Chem, 2012).
